A selection: hits, their analogues and other compounds. The true share with any hit is near 1.5%.
LANA DNA inh: blocks KSHV LANA C-terminal domain binding to DNA; actives 0.078% (n = 340,000); inhibition, % at 9 µM; MBP-C-LANA/FAM-LBS DNA binding, fluorescence polarization;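 active means highest replicate inhibition at or above 60% at 9 µM, even if other replicates fall short; inactive means all replicates below 60% inhibition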
LANA-H2B inh: blocks KSHV LANA binding to histone H2A/H2B. Q9QR71. cell-free LANA-H2A/H2B peptide, fluorescence polarization. inhibition, % (concentration not given with the values). actives 0.6% (n = 320,000). AID 2629; in the data active means inhibition mostly above about 10%, no sharp cut-off; inactive means mostly below about 6.7%
CAL PDZ FP-1: blocks peptide binding to human CAL PDZ domain; inhibition, % at 20 µM; actives 0.02% (n = 330,000); purified CAL PDZ, TMR-peptide fluorescence polarization, 1 h;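 active means highest replicate inhibition of at least 40%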
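System: tagged CAL PDZ domain. Schedule: 1 h room-temperature incubation prior to read. Signal: fluorescence polarization (mP). Measure: percent inhibition from loss of millipolarization.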
CaV13 ICDI inh: Disruptors of the CACNA1D IQ motif to Ca2+-dependent inactivation inhibitor domain association, primary screening, Förster resonance energy transfer in intact living …; HEK cells, CFP/YFP FRET ICDI-IQ, plate reader, 10 min; percent FRET-ratio fall versus neutral wells; inhibition, % at 12.3 µM; actives 0.098% (n = 340,000); AID 743397;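 active means mean replicate inhibition of at least 30% and at least 1% of replicates passing that level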
Keap1 Nrf2 FP: Keap1-Nrf2 (human) interaction inhibition | Q14145 | Keap1 Kelch-Nrf2 peptide fluorescence polarization, 1536-well | inhibition, % at 9.4 µM | actives 0.15% (n = 340,000) | AID 504523; in the data active means inhibition above about 12%;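 further: human Keap1 Kelch domain with fluorescein labeled Nrf2 9mer peptide probe; higher means more block of Keap1 binding to Nrf2 peptide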
CAL PDZ FP-2: inhibitors of human CAL PDZ peptide binding | AID 602252 | actives 0.92% (n = 300,000) | Q9HD26 | purified CAL PDZ, TMR-peptide fluorescence polarization, 1 h | inhibition, % at 24.9 µM;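 active means mean inhibition of at least 30% with at least half of replicates also reaching 30%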
Each line names hits and unclear results; the compound was inactive in the other large screens; ! = repeats disagree.

CC1=CC(=C(C#N)C#N)c2ccccc2N1C	LANA-H2B inh 46.2, Keap1 Nrf2 FP inconclusive
CSc1ccc(/C=N/N(C)S(=O)(=O)c2ccc(C)cc2)cc1	none
COc1ccccc1NC(=O)Cn1c(C)cc(=O)c2cccc(OC)c21	LANA-H2B inh 25 (no result: LANA DNA inh, CAL PDZ FP-1, Keap1 Nrf2 FP, CAL PDZ FP-2)
Cc1ccc(N(CC2CO2)S(=O)(=O)c2ccccc2[N+](=O)[O-])cc1 (centres undefined)	none (no result: CAL PDZ FP-2)
O=C1OC[C@H](Cc2ccc3c(c2)OCO3)/C1=C\c1ccc2c(c1)OCO2	none (no result: CaV13 ICDI inh)
CCCn1c(O)c(/C=C2\C=NN=C2c2ccccc2)sc1=S	none (no result: CAL PDZ FP-2)
O=C(Nc1cccc([N+](=O)[O-])c1)c1ccc(N2CCCC2=O)cc1	CAL PDZ FP-2 68.9
COc1cc([N+](=O)[O-])ccc1NC(=O)NCC1CCN(Cc2ccc(Cl)cc2)CC1	CAL PDZ FP-2 45.5 (no result: CAL PDZ FP-1)
C=CCc1ccc(OCCCOc2ccc(C)cc2OC)c(OC)c1	none
CCn1ncc(C2=NOC(C(=O)NCc3ccc(Cl)cc3)C2)c1C (centres undefined)	LANA-H2B inh 58.1 (no result: CAL PDZ FP-2)
CC1=C(C(=O)N2CCOCC2)CC(CC(=O)NCCc2ccccn2)C(=O)N1CCCN1CCCC1=O (centres undefined)	none (no result: LANA DNA inh, LANA-H2B inh, CAL PDZ FP-1, Keap1 Nrf2 FP, CAL PDZ FP-2)
Cn1c(=O)n(C)c2cc3[nH]cnc3cc21	CAL PDZ FP-2 42
CN(C(=O)COc1ccc(Cl)cc1Br)C1CCCCC1	LANA-H2B inh 53, CAL PDZ FP-2 71
N=c1oc2ccc3ccccc3c2cc1C(N)=S	none
COc1ccc(S(=O)(=O)NCCc2ccccc2)cc1	none
N#Cc1c2ccc(O)cc2n2ccccc12	CaV13 ICDI inh active
CC1=C(C(=O)OCC2CCCO2)C(c2ccncc2)C2=C(CC(C)(C)CC2=O)N1 (centres undefined)	CAL PDZ FP-2 40.3 (no result: CAL PDZ FP-1, CaV13 ICDI inh)
CC(=O)c1ccc(OCc2cc(C(=O)N3CC4C[C@@H]5CC3C[C@H](C4)C5)no2)cc1	CAL PDZ FP-2 70
O=C1c2ccccc2S(=O)(=O)c2cc(N3CCC(C(=O)N4CCCCC4)CC3)ccc21	CaV13 ICDI inh active (no result: LANA DNA inh, CAL PDZ FP-1, Keap1 Nrf2 FP, CAL PDZ FP-2)
COc1cccc(C2C(C(=O)c3sc(C)nc3C)=C(O)C(=O)N2CCN2CCOCC2)c1OC (centres undefined)	none (no result: CaV13 ICDI inh, CAL PDZ FP-2)
CC1(C)CC(=O)C=C(C#CC2CC2)C1	none (no result: LANA DNA inh, LANA-H2B inh, CAL PDZ FP-1, Keap1 Nrf2 FP, CAL PDZ FP-2)
O=C(NC1CCCCC1)c1cccc2c1C(=O)c1ccc(N3CCCC3)cc1S2(=O)=O	none
O=C(O)c1ccccc1C(=O)N1CCN(S(=O)(=O)c2cccc(C(F)(F)F)c2)CC1	LANA-H2B inh 43.3
COc1ccc(N/N=C(\C#N)C(=N)N2CCCCC2)cc1	CAL PDZ FP-2 49
CC1CCN(Cc2c(C(=O)N/N=C/c3cc(Br)ccc3O)nnn2-c2nonc2N)CC1	none
O=C(O)c1[nH]c2ccccc2c1C(c1cc(Br)ccc1O)c1c(C(=O)O)[nH]c2ccccc12	CaV13 ICDI inh 144
COc1ccccc1NC(=O)Cn1c([N+](=O)[O-])cnc1C	CAL PDZ FP-2 64
CC(C)c1ccc(NC(=O)c2n[nH]c(=O)c3ccccc23)cc1	CAL PDZ FP-2 35 (no result: LANA-H2B inh)
Cc1nnc2sc(SCC(=O)Nc3cccc(Cl)c3)nn2c1=O	CAL PDZ FP-2 99
O=C(Nc1ccnn1C1CCN(C2CCC2)CC1)c1ccccc1Cl	none
Cc1ccc(C)c(S(=O)(=O)/N=C2\C=C(NS(=O)(=O)c3ccccc3)C(=O)c3ccccc32)c1	LANA-H2B inh 31
CCC(C)C(NC(=O)C(Cc1ccc(O)cc1)NC(=O)OCc1ccccc1)C(=O)OC (centres undefined)	none (no result: LANA DNA inh, LANA-H2B inh, CAL PDZ FP-1, Keap1 Nrf2 FP, CAL PDZ FP-2)
COCCCC1CCN(C(=O)c2cc(COc3ccc(C)nc3)on2)CC1	none
CCOc1ccc(NC(=O)CN2CCN(CC(=O)Nc3ccccc3OC)CC2)cc1	CAL PDZ FP-2 123 (no result: CAL PDZ FP-1)
O=C(O)CCCCCCCC(=O)O	LANA-H2B inh 30.5!
COc1ccc(C(=O)Nc2ccnn2C2CCN(CC3CC=CCC3)CC2)cc1 (centres undefined)	LANA-H2B inh 16.1
Fc1ccc(Cn2c(-c3cscn3)nc3ccccc32)c(Cl)c1	none (no result: CAL PDZ FP-1)
O=C(CC1SC(N2CCOCC2)=NC1=O)Nc1ccc(Cl)c(C(F)(F)F)c1 (centres undefined)	LANA-H2B inh 21.8 (no result: CAL PDZ FP-2)
CCc1ccc(/C=C(\Cl)c2nc3cc(Cl)ccc3c(=O)[nH]2)cc1	CAL PDZ FP-2 53
O=C(NCC1CCCO1)c1ccc2c(=O)n(Cc3ccco3)c(SCC(=O)N3CCCC3)nc2c1 (centres undefined)	CAL PDZ FP-2 79.5 (no result: CAL PDZ FP-1)
O=C(/C=C(\Nc1cccc(F)c1)c1ccccc1)c1ccccc1	none (no result: LANA DNA inh, LANA-H2B inh, CAL PDZ FP-1, Keap1 Nrf2 FP, CAL PDZ FP-2)
O=C(O)c1cc2c(cc1Cl)N1CCCCCC1=NS2(=O)=O	CAL PDZ FP-2 50.8
O=C(c1ccncc1)N1CCN(S(=O)(=O)c2cccc(C(F)(F)F)c2)CC1	none
COc1ccc(Cl)cc1NC(=O)CSc1nc2ccsc2c(=O)n1CC1CCC(C(=O)O)CC1 (centres undefined)	none
CCC(C)n1c(=N)c(C#N)cc2c(=O)n3cc(C)ccc3nc21 (centres undefined)	CaV13 ICDI inh 57 (no result: CAL PDZ FP-2)
CC(O)(c1ccc(F)c(F)c1)c1nc(-c2cccc(C#N)c2)cs1 (centres undefined)	none (no result: LANA DNA inh, LANA-H2B inh, CAL PDZ FP-1, Keap1 Nrf2 FP, CAL PDZ FP-2)
COC(=O)C1=C(C)N(Cc2ccc(C(F)(F)F)cc2)C(=NCc2ccccc2C(F)(F)F)NC1c1ccccc1C(F)(F)F (centres undefined)	none (no result: LANA DNA inh, LANA-H2B inh, CAL PDZ FP-1, Keap1 Nrf2 FP, CAL PDZ FP-2)
Cc1ccccc1Nc1nc(N)nc(COC(=O)CCS(=O)(=O)c2ccc(Cl)cc2)n1	none (no result: LANA-H2B inh)
CC(C)(C)S(=O)(=O)N1Cc2cc(CO)ccc2[C@@H]1CCO	none (no result: LANA DNA inh, LANA-H2B inh, CAL PDZ FP-1, Keap1 Nrf2 FP, CAL PDZ FP-2)
Cc1cccn2c(=O)c3cc(C#N)c(=NC(=O)c4cccs4)n(CC(C)C)c3nc12	CaV13 ICDI inh active
Cc1ccc(S(=O)(=O)N(C)C)cc1NC(=S)N1CCc2ccccc21	CAL PDZ FP-2 49.2
CC(C)NC(=O)C1(C)CN(S(C)(=O)=O)CC(=O)N1CCc1ccc(O)cc1 (centres undefined)	none (no result: LANA DNA inh, LANA-H2B inh, CAL PDZ FP-1, Keap1 Nrf2 FP, CAL PDZ FP-2)
CCCCCCCCN1C(=O)[C@@H](CC(=O)NCCCN2CCCC2=O)C[C@@]2(C(=O)OC)C1=C[C@H](C(C)(C)C)O[C@@H]2C	none (no result: LANA DNA inh, LANA-H2B inh, CAL PDZ FP-1, Keap1 Nrf2 FP, CAL PDZ FP-2)
COC(=O)c1ccc2nc(-c3ccc(Cl)cc3)c(Cc3cccc(Cl)c3)n2c1	none (no result: LANA DNA inh, LANA-H2B inh, CAL PDZ FP-1, Keap1 Nrf2 FP, CAL PDZ FP-2)
O=C(COC(=O)c1cncc(Br)c1)NCc1ccc(Cl)cc1	LANA-H2B inh 166.9
O=C1C(=Cc2cccn2-c2ccc(O)cc2)C(=O)c2ccccc21	none
O=C(/C=C(\Nc1ccc(Br)c(F)c1)c1ccccc1)c1ccccc1	none (no result: LANA DNA inh, LANA-H2B inh, CAL PDZ FP-1, Keap1 Nrf2 FP, CAL PDZ FP-2)
CC(=O)c1ccc(OCc2cc(C(=O)NCC3CCCCO3)no2)cc1 (centres undefined)	none
O=C(CCn1c(=S)oc2ccccc21)Nc1cccc(O)c1	none
COc1cc2cc(CN(CCc3cccc(C)c3)C(=S)NCCCN3CCOCC3)c(=O)[nH]c2cc1OC	none (no result: CAL PDZ FP-2)
CCOCCCn1c(=S)[nH]c2cc(C(=O)NC3CCCC(C)C3C)ccc2c1=O (centres undefined)	CAL PDZ FP-2 62
COc1ccc(OCC(O)CNC(=O)c2ccc(OC)cc2)cc1 (centres undefined)	none
COC(=O)CC#N	LANA-H2B inh active (no result: CaV13 ICDI inh)

Screening data from PubChem.
